According to ChEMBL document CHEMBL3112564, “Identification of clinically viable quinolinol inhibitors of botulinum neurotoxin A light chain” (J Med Chem, 2014):
Values after ≈ are worked out from the molar mass of the structure shown.

Tests used:
[1] = target: Botulinum neurotoxin type A (Clostridium botulinum, UniProt P0DPI0)
Plasma [2] = experiment: Half life in human plasma at 1 uM by LC-MS/MS analysis; format: ADME, cell-free
In short: (§1)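 Compound at 1.0 μM was incubated in plasma at 37 °C and sampled at 0, 1, 3, 5 and 24 h. Proteins were precipitated with cold acetonitrile containing internal standard, and samples were analysed by LC–MS/MS for percent remaining. Half-life came from regression analysis.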

Plasma [3] = experiment: Metabolic stability in human plasma assessed as compound remaining at 1 uM measured at 3 hrs by LC-MS/MS analysis; format: ADME, cell-free
In short: as §1

Plasma [4] = experiment: Metabolic stability in Sprague-Dawley rat plasma assessed as compound remaining at 1 uM measured at 3 hrs by LC-MS/MS analysis; format: ADME, cell-free
In short: as §1

Liver microsome [5] = experiment: Half life in human liver microsomes at 1 uM by reversed phase LC/MS analysis; format: ADME
In short: (§2)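 Liver microsomes were from humans (pooled from 10 male donors) or male Sprague–Dawley rats aged 8–10 weeks. Incubations used 0.125 mg/mL total protein and 1.0 μM drug at 37 °C, sampled at 0, 5, 15, 30 and 60 min. Parent-to-product transitions were read by reversed-phase LC with triple quadrupole MS, and % remaining was taken relative to time zero. t1/2 = −ln(2)/k, with k from log–linear regression.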

[6] = Aqueous solubility of the compound at pH 1 after 24 hrs by shake flask method; format: physicochemical
In short: (§3)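 Miniaturized shake-flask method: analyte at 1.0 mM in aqueous solution at pH 1.0 or 6.8, shaken gently (600 rpm) in a syringeless filter at room temperature for 24 h. Filtrate was collected after a further 30 min, diluted in 50:50 MeCN/water with 0.1% formic acid, and analysed by LC–MS/MS. Calibration range was 0.05–12.5 μM at pH 6.8 and 5.0–25000 μM at pH 1.0.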

Liver microsome [7] = experiment: Drug metabolism in human liver microsomes assessed as metabolic rate at 1 uM by reversed phase LC/MS analysis; format: ADME
In short: as §2

Liver microsome [8] = experiment: Half life in Sprague-Dawley rat liver microsomes at 1 uM by reversed phase LC/MS analysis; format: ADME
In short: as §2

Liver microsome [9] = experiment: Drug metabolism in Sprague-Dawley rat liver microsomes assessed as metabolic rate at 1 uM by reversed phase LC/MS analysis; format: ADME
In short: as §2

Plasma [10] = experiment: Half life in Sprague-Dawley rat plasma at 1 uM by LC-MS/MS analysis; format: ADME, cell-free
In short: as §1

[11] = Aqueous solubility of the compound at pH 6.8 after 24 hrs by shake flask method; format: physicochemical; conditions: buffer, pH 6.8, 24 h
In short: as §3

Homo sapiens = species on record: Homo sapiens; experiment: Half life in human; format: ADME, organism-based; conditions: in vivo
Serum = experiment: Drug uptake in serum of alzheimer patient at 250 to 750 mg, po; format: ADME, cell-free; conditions: human, read-out: Drug uptake

Botulinum neurotoxin type A, sequence (P0DPI0 2-448 limits assumed): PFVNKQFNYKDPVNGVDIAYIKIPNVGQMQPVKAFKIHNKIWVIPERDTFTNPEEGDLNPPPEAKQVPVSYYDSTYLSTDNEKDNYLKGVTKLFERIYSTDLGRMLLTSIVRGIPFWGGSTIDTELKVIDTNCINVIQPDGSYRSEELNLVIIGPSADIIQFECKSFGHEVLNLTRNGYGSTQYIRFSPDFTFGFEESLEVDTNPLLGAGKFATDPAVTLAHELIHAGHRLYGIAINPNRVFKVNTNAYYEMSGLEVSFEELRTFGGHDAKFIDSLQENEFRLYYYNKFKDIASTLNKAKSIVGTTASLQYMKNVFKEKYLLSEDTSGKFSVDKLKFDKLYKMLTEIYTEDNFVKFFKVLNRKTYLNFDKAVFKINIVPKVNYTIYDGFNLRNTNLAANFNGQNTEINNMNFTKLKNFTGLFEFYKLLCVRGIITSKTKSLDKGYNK

## Cc1cccc(NC(c2ccc(N(C)C)cc2)c2ccc3ccc(C)nc3c2O)n1 (stereo unspecified)
[1]
  IC50: 4.5 µM

## Cc1ccnc(NC(c2ccc([N+](=O)[O-])cc2)c2ccc3ccc(C)nc3c2O)c1 (stereo unspecified)
Plasma [2]
  t1/2: 42 h
Plasma [3]
  Stability: 92.2%
Plasma [4]
  Stability: 98.5%
Liver microsome [5]
  t1/2: 1.93 h
[6]
  solubility thermodynamic at 24 h: 997 µM (≈ 399 µg/mL)
[1]
  IC50: 1 µM
Liver microsome [7]
  Drug metabolism: 0.047 µM/min/mg
Liver microsome [8]
  t1/2: 0.338 h
Liver microsome [9]
  Drug metabolism: 0.271 µM/min/mg
Plasma [10]
  t1/2: 109 h

## COc1ccc(C(Nc2ccccn2)c2ccc3cccnc3c2O)cc1 (stereo unspecified)
Plasma [2]
  t1/2: 6.1 h
Plasma [3]
  Stability: 53.4%
Plasma [4]
  Stability: 42.2%
Liver microsome [5]
  t1/2: 0.378 h
[6]
  solubility thermodynamic at 24 h: 102 µM (≈ 36.5 µg/mL)
[1]
  IC50: 5.6 µM
Liver microsome [7]
  Drug metabolism: 0.242 µM/min/mg
Liver microsome [8]
  t1/2: 0.188 h
Liver microsome [9]
  Drug metabolism: 0.487 µM/min/mg
Plasma [10]
  t1/2: 5 h

## COc1ccc(C(Nc2ccccn2)c2ccc3ccc(C)nc3c2O)cc1 (stereo unspecified)
Plasma [2]
  t1/2: 10.7 h
Plasma [3]
  Stability: 66.2%
Plasma [4]
  Stability: 86.6%
Liver microsome [5]
  t1/2: 0.283 h
[6]
  solubility thermodynamic at 24 h: 76.7 µM (≈ 28.5 µg/mL)
[1]
  IC50: 1.9 µM
Liver microsome [7]
  Drug metabolism: 0.324 µM/min/mg
Liver microsome [8]
  t1/2: 0.147 h
Liver microsome [9]
  Drug metabolism: 0.627 µM/min/mg
Plasma [10]
  t1/2: 5 h

## Cc1ccc2ccc(C(Nc3ccccn3)c3ccc(C)s3)c(O)c2n1 (stereo unspecified)
[1]
  IC50: 2 µM

## Oc1c(C(Nc2ccccc2Cl)c2ccccn2)ccc2cccnc12 (stereo unspecified)
[1]
  IC50: 5.6 µM

## Oc1c(C(Nc2ccccc2Cl)c2cccnc2)ccc2cccnc12 (stereo unspecified)
[1]
  IC50: 1.9 µM

## CCOC(=O)c1ccc(NC(c2ccccn2)c2ccc3cccnc3c2O)cc1 (stereo unspecified)
[1]
  IC50: 5.1 µM

## CCOC(=O)c1ccc(NC(c2cccnc2)c2ccc3cccnc3c2O)cc1 (stereo unspecified)
[1]
  IC50: 2.9 µM

## COC(=O)c1cccc(NC(c2ccccn2)c2ccc3cccnc3c2O)c1 (stereo unspecified)
[1]
  IC50: 7.8 µM

## COC(=O)c1cccc(NC(c2cccnc2)c2ccc3cccnc3c2O)c1 (stereo unspecified)
[1]
  IC50: 4.2 µM

## CCCOC(=O)c1ccc(NC(c2ccccn2)c2ccc3cccnc3c2O)cc1 (stereo unspecified)
[1]
  IC50: 5.6 µM

## CCCOC(=O)c1ccc(NC(c2cccnc2)c2ccc3cccnc3c2O)cc1 (stereo unspecified)
[1]
  IC50: 3 µM

## COc1ccc(C)cc1NC(c1ccccn1)c1ccc2cccnc2c1O (stereo unspecified)
[1]
  IC50: 5.1 µM

## COc1ccc(C)cc1NC(c1cccnc1)c1ccc2cccnc2c1O (stereo unspecified)
[1]
  IC50: 4.4 µM

## Cc1cc(Cl)ccc1NC(c1ccccn1)c1ccc2cccnc2c1O (stereo unspecified)
[1]
  IC50: 5.2 µM

## Cc1cc(Cl)ccc1NC(c1cccnc1)c1ccc2cccnc2c1O (stereo unspecified)
[1]
  IC50: 2.3 µM

## Cc1cccc(NC(c2ccccn2)c2ccc3cccnc3c2O)c1 (stereo unspecified)
[1]
  IC50: 16.7 µM

## Cc1cccc(NC(c2cccnc2)c2ccc3cccnc3c2O)c1 (stereo unspecified)
[1]
  IC50: 6.7 µM

## Oc1c(CNc2ccccn2)ccc2cccnc12
Plasma [2]
  t1/2: 14.2 h
Plasma [3]
  Stability: 96.1%
Plasma [4]
  Stability: 76.3%
Liver microsome [5]
  t1/2: 0.452 h
[6]
  solubility thermodynamic at 24 h: 1140 µM (≈ 287 µg/mL)
[1]
  IC50: 26.7 µM
Liver microsome [7]
  Drug metabolism: 0.203 µM/min/mg
Liver microsome [8]
  t1/2: 0.613 h
Liver microsome [9]
  Drug metabolism: 0.149 µM/min/mg
Plasma [10]
  t1/2: 12.9 h

## Cc1ccc2c(Cl)cc(I)c(O)c2n1
[1]
  IC50: 14.1 µM

## Cc1ccnc(NC(c2ccc([N+](=O)[O-])cc2)c2ccc3cccnc3c2O)c1 (stereo unspecified)
Plasma [2]
  t1/2: 24.4 h
Plasma [3]
  Stability: 90.9%
Plasma [4]
  Stability: 100%
Liver microsome [5]
  t1/2: 0.425 h
[6]
  solubility thermodynamic at 24 h: 1050 µM (≈ 405 µg/mL)
[1]
  IC50: 4.3 µM
Liver microsome [7]
  Drug metabolism: 0.215 µM/min/mg
Liver microsome [8]
  t1/2: 0.703 h
Liver microsome [9]
  Drug metabolism: 0.13 µM/min/mg
Plasma [10]
  t1/2: 51.1 h

## CCC(=O)NC(c1ccc(OC)c(OC)c1)c1ccc2cccnc2c1O (stereo unspecified)
[1]
  IC50: > 100 µM

## COc1cccc(C(Nc2cc(C)ccn2)c2ccc3cccnc3c2O)c1 (stereo unspecified)
[1]
  IC50: 3.3 µM

## CCC(=O)NC(c1ccc(N(C)C)cc1)c1ccc2cccnc2c1O (stereo unspecified)
[1]
  IC50: > 100 µM

## CCC(=O)NC(c1ccccc1Cl)c1ccc2cccnc2c1O (stereo unspecified)
[1]
  IC50: > 100 µM

## Cc1ccc2cccc(O)c2n1 [8-HYDROXY QUINALDINE]
[1]
  IC50: > 30 µM

## Oc1c(Cl)cc(Cl)c2cccnc12 [CHLOROXINE]
Plasma [2]
  t1/2: 18.6 h
Plasma [3]
  Stability: 100%
[11]
  solubility: 0.532 µM (≈ 0.114 µg/mL)
Plasma [4]
  Stability: 100%
Liver microsome [5]
  t1/2: 0.815 h
[6]
  solubility thermodynamic at 24 h: 326 µM (≈ 69.8 µg/mL)
[1]
  IC50: 11.5 µM
Liver microsome [7]
  Drug metabolism: 0.112 µM/min/mg
Liver microsome [8]
  t1/2: 0.917 h
Liver microsome [9]
  Drug metabolism: 0.1 µM/min/mg
Plasma [10]
  t1/2: 67.7 h

## Cc1ccc2c(Cl)cc(Cl)c(O)c2n1 [CHLORQUINALDOL]
Plasma [2]
  t1/2: 24.5 h
Plasma [3]
  Stability: 92.2%
Plasma [4]
  Stability: 96.9%
Liver microsome [5]
  t1/2: 0.48 h
[6]
  solubility thermodynamic at 24 h: 1100 µM (≈ 250 µg/mL)
[1]
  IC50: 10.1 µM
Liver microsome [7]
  Drug metabolism: 0.19 µM/min/mg
Liver microsome [8]
  t1/2: 0.643 h
Liver microsome [9]
  Drug metabolism: 0.142 µM/min/mg
Plasma [10]
  t1/2: 115 h

## Oc1c(I)cc(Cl)c2cccnc12 [CLIOQUINOL]
Plasma [2]
  t1/2: 42.4 h
Plasma [3]
  Stability: 100%
Plasma [4]
  Stability: 83.9%
Liver microsome [5]
  t1/2: 1.06 h
[6]
  solubility thermodynamic at 24 h: 38.1 µM (≈ 11.6 µg/mL)
Homo sapiens
  t1/2: 11 h
[1]
  IC50: 20.3 µM
Liver microsome [7]
  Drug metabolism: 0.086 µM/min/mg
Liver microsome [8]
  t1/2: 1.28 h
Liver microsome [9]
  Drug metabolism: 0.071 µM/min/mg
Serum
  concentration: 13 µM
Plasma [10]
  t1/2: 136 h

## Oc1cccc2cccnc12 [OXYQUINOLINE]
[1]
  IC50: > 30 µM
